# Compounds with a hit are over-represented: about 1.5% of the library has one in this group of screens.
# CHRM4 PAM = positive allosteric modulators of human muscarinic M4 receptor | P08173 | CHO-K1 hM4/Gqi5, Fluo-8 calcium fluorescence, ACh EC20; 0% = ACh EC20, 100% = maximal ACh | activation, % at 3 µM | 360,000 compounds, 0.4% hits;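 active means activation above its plate's cutoff, the mean activation of sample wells plus 3 SD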
# Target sequence (P08173 whole entry, looked up): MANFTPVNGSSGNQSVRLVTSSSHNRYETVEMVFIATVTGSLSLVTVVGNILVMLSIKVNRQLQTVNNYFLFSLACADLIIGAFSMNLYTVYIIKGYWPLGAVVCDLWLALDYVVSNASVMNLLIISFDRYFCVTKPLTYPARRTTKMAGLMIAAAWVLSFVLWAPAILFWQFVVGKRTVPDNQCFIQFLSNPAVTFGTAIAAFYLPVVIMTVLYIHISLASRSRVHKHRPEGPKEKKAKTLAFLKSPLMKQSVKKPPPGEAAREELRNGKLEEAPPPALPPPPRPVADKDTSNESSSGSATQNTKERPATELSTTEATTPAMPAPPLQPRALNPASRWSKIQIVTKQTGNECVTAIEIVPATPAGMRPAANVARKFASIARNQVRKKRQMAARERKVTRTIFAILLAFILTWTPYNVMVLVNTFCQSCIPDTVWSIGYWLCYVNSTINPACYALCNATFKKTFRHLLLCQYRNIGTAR
# V1R ag counter = counter-screen for oxytocin receptor agonists: human V1a receptor agonists; activation, % at 3 µM; P37288; 320,000 compounds, 0.25% hits; CHO-V1R cells, Fluo-8 calcium fluorescence, agonist mode; 0% DMSO, 100% 3 nM vasopressin;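 active means activation above the mean activation of all tested compounds plus 3 SD, per screening run, cut at about 20% in these data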;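 further: signal is peak over basal fluorescence ratio across a 100 second FLIPR read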
# OXTR potentiator = potentiators of human oxytocin receptor. CHO-OTR cells, Fluo-8 calcium fluorescence, potentiator mode; 0% = oxytocin EC15, 100% = EC100. activation, % at 3 µM. 320,000 compounds, 0.061% hits. AID 2445;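 active means activation above that plate's cutoff, the mean activation of tested compounds plus 3 SD, cut at about 6.6% in these data, passing the limit was not always enough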;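 further: 100% uses oxytocin at 75 nM as the full agonist control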
#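 Assay system: CHO cell line stably expressing human OTR | Also added: Oxytocin at about EC15, sub-maximal agonist stimulus | Times: Compound 6 min at room temperature before oxytocin, 100 s read | Measured by: Fluo-8 intracellular calcium fluorescence, ex 470-495, em 515-575 nm | Controls: EC15 oxytocin alone as 0%, 75 nM oxytocin as 100%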
# CHRM4 antagonist = CHRM4 antagonism in calcium assay; P08173; CHO-hM4 cells, ACh EC80, Fluo-8 calcium fluorescence; inhibition, % at 3 µM; 360,000 compounds, 0.73% hits; AID 624125;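 active means inhibition above its plate's cutoff, the mean inhibition of sample wells plus 3 SD, cut at about 27% in these data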;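 further: 0% = acetylcholine EC80 with DMSO and 100% = DMSO without agonist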
# CHRM4 agonist = agonists of human muscarinic M4 receptor (CHRM4); CHO-K1 hM4/Gqi5, Fluo-8 calcium fluorescence; vehicle 0%, full acetylcholine response 100%; AID 624127; 360,000 compounds, 0.14% hits; activation, % at 3 µM; P08173;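 active means activation above the run mean over all test wells plus 3 SD, cut at about 32% in these data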;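 further: peak over basal fluorescence ratio per well then scaled between controls; 0% = DMSO wells and 100% = acetylcholine at EC100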
# OXTR ag = agonists of human oxytocin receptor. P30559. CHO-OTR cells, Fluo-8 calcium fluorescence; normalized: DMSO 0%, oxytocin 100%. 320,000 compounds, 0.32% hits. activation, % at 3 µM;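 active means activation above the mean of all tested compounds plus 3 SD, cutoff set per screening run, cut at about 20% in these data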;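 further: peak over basal fluorescence ratio from a 100 s FLIPR kinetic read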
# * = called active by the depositor; . = no result shown.
SMILES,CHRM4 PAM,V1R ag counter,OXTR potentiator,CHRM4 antagonist,CHRM4 agonist,OXTR ag
O=C1Nc2ccccc2/C1=C\C(=O)c1ccccc1,-7.3,1.4,-21.8,12.7,3.3,0.0
CNc1nc(NCc2ccc(C)cc2C)c2sccc2n1,-5.8,.,.,0.7,7.0,.
O=C(c1ccncc1)c1ccc(Br)cc1,35.2*,0.1,-6.6,9.5,-0.1,-1.2
Cc1ccc(C(=O)NNS(=O)(=O)c2ccccc2[N+](=O)[O-])cc1,-3.1,1.6,-7.7,3.7,0.2,-0.2
Cc1cccc2sc(N(CCCN(C)C)C(=O)c3ccco3)nc12,-55.4,3.7,-12.4,72.9*,7.4,8.7
CCOc1ccc(NC(=O)CCn2c(=S)oc3ccccc32)cc1,27.4*,0.5,-18.2,18.0,0.9,-0.1
CC(=O)c1ccc(S(=O)(=O)NCCC(=O)NC(C)c2ccncc2)cc1 (stereo unspecified),14.6,-0.2,2.1,-5.4,1.8,0.4
CC(=O)Nc1ccccc1OCCCN1CCC(C(O)(c2ccccc2)c2ccccc2)CC1,-11.4,.,.,6.7,3.2,.
COc1cccc(NC(=O)c2nc(S(C)(=O)=O)ncc2Cl)c1,-3.2,-0.7,-4.8,36.0*,-1.2,-1.6
Cc1cc(C)c(C#N)c(SCC(=O)c2ccccc2)n1,26.0*,-0.3,-8.5,-4.2,2.8,-2.7
CCOC(=O)C1=C(C)N(CC(C)C)C(=O)/C1=C\c1ccc(OCC(=O)Nc2ccccc2)cc1,-8.6,0.3,-8.7,0.9,4.7,-0.6
CCNc1ccc(Br)cc(C(=O)/C=C/c2c(Cl)cccc2Cl)c1=O,-1.9,3.0,-4.5,38.2*,3.2,3.6
O=C(Nc1c(C(=O)N2CCC(N3CCCCC3)CC2)oc2ccccc12)c1ccc(F)cc1,-1.1,-0.6,4.7,-0.7,1.0,0.3
COC12CC(=O)C(C(C)=O)=C(O)C1(C)c1c(O)c(C)c(O)c(C(C)=O)c1O2 (stereo unspecified),4.4,.,.,-15.4,4.8,.
CCNC(=O)CC1C(=O)N(c2ccccc2)C(=O)N1CCC(C)C (stereo unspecified),25.1*,0.4,-3.5,-4.1,0.3,-0.2
CCCn1cnnc1CNC(=O)[C@H]1O[C@@H](n2ccc(N)nc2=O)[C@H](O)[C@@H]1O,1.6,.,.,1.0,-0.2,.
CCNc1ccc(Br)cc(C(=O)/C=C/c2ccc(Cl)cc2)c1=O,-2.6,3.5,-2.9,6.0,-0.2,9.8
O=c1[nH]c2ccccc2c2nc(-c3cccc(S(=O)(=O)N4CCCC4)c3)nn12,19.1,-0.6,-2.3,29.3*,1.5,0.1
CN1C(=O)c2cccc(NC(=O)C3CCCCC3)c2C1=O,18.9*,-1.6,-1.7,-10.9,0.1,-1.8
Cc1cc(C(=O)CN2C(=O)NC3(CCCc4ccccc43)C2=O)c(C)n1Cc1ccccc1 (stereo unspecified),-8.5,-0.4,3.0,1.1,-0.2,-1.4
CC(C)(C)c1[nH]nc2c1C(c1ccco1)C(C#N)=C(N)O2 (stereo unspecified),14.6,0.1,2.5,-11.3,1.2,-1.2
Cc1cc(C(=O)OCC(=O)N2CCOCC2)c2ccccc2n1,18.6*,1.0,-4.7,-10.4,0.8,-0.4
O=C(N=Nc1c(O)[nH]c2ccccc12)c1cccc(S(=O)(=O)N2CCCCC2)c1,-1.4,1.1,-3.0,6.0,0.1,-0.3
Cc1ccc(NS(=O)(=O)c2ccc(C(=O)NCC(c3ccco3)N(C)C)cc2)cc1 (stereo unspecified),-6.4,25.6*,-15.7,2.8,25.6,26.9*
COC(=O)c1sccc1NC(=O)Nc1ccc(C)c(C)c1,-0.9,.,.,-3.4,1.3,.
CCN1CCN(c2ccc(S(=O)(=O)N3CCCCC3)cc2NC(=O)Cc2ccc(Cl)c(Cl)c2)CC1,-15.4,48.9*,-18.4,20.7,53.9*,86.3*
Cc1ccccc1N(CC(=O)N1CCCCCC1)S(C)(=O)=O,-2.6,0.9,1.7,0.8,0.1,1.1
